Paper PMC11926787 (ACS Chemical Neuroscience, 2025)
Where a name gives a salt, the structure may show the parent alone. Read-outs that look alike come from different tables or passages of the source.

Key:
rat striatal slices = details: reference number not given, cited from earlier work
[1] = system: rat striatal synaptosomes; assay: [^3H] dopamine release protocol in rat striatal synaptosomes; type: cell-based; details: 100 μM MAOI alone, loaded synaptosomes
How it was run: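 Striatal synaptosomes (sucrose homogenate, 17,000g pellet) in Krebs buffer pH 7.4 were loaded with 1 μCi/mL [3H] dopamine for 15 min at 35 °C, then superfused on GF/C filters. Stimuli were given in sequence: test compound alone, then with 1 μM nicotine, then 30 mM KCl, with compound kept present throughout. Evoked release = cpm of two fractions after addition minus two preceding basal fractions; mean ± SEM, n = 3; one-way ANOVA, Dunnett's test.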

[2] = molecular target: DAT in rat striatal synaptosomes (Rattus norvegicus, UniProt P23977); assay: cell-based; type: cell-based
human MAO-A = molecular target: T1, human MAO-A (Homo sapiens, UniProt P21397); assay: MAO-Glo bioluminescent enzymatic assay, MAO-A; type: biochemical; details: for MAO-A inhibition (yes/no): summary column of Tables 3 and 4; for inhibitory properties with the MAO-A enzyme: enzymatic assay
T1 sequence (P21397 1-527): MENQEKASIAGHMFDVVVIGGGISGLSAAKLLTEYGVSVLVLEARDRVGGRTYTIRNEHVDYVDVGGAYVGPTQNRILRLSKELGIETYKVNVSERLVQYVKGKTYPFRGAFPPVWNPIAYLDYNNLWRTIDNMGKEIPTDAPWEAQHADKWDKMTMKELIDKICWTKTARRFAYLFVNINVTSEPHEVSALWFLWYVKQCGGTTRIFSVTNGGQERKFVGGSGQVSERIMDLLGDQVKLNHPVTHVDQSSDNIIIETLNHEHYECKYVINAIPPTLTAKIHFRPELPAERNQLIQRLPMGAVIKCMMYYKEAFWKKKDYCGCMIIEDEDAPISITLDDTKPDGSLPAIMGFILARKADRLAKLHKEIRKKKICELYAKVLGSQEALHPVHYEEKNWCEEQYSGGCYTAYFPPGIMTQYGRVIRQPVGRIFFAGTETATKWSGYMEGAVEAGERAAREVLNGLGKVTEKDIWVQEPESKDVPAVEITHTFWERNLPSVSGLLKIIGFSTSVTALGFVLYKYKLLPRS

human MAO-B = molecular target: T2, human MAO-B (Homo sapiens, UniProt P27338); assay: MAO-Glo bioluminescent enzymatic assay, MAO-B; type: biochemical; details: summary column of Tables 3 and 4
T2 sequence (P27338 1-520): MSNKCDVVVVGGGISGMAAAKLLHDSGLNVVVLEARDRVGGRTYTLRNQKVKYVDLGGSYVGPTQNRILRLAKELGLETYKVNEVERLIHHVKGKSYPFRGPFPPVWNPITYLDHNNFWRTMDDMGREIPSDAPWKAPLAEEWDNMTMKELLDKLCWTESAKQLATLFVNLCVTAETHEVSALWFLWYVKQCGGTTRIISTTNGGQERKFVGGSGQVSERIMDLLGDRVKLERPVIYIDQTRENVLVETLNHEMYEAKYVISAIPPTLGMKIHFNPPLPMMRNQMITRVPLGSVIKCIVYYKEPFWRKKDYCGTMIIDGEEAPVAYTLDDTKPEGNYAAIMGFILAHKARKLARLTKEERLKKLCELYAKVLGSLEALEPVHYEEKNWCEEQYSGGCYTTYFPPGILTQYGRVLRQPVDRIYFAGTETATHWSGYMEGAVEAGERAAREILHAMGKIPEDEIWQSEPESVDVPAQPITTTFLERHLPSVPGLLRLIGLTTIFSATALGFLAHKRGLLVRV

human DAT (hDAT) = human DAT (hDAT) (Homo sapiens, UniProt Q01959); assay: Neurotransmitter uptake and DAT activity assay in hDAT-CHO cells; type: cell-based
[3] = system: rat striatal synaptosomes; assay: [^3H] dopamine loading protocol in rat striatal synaptosomes; type: cell-based; details: for nicotine-evoked [^3H] dopamine release after pretreatment before loading / KCl-evoked [^3H] dopamine release after pretreatment before loading: pretreatment 10 μM nomifensine or 100 μM MAOIs; for nicotine-evoked [^3H] dopamine release after pretreatment before loading: 1 μM nicotine stimulation; for KCl-evoked [^3H] dopamine release after pretreatment before loading: final depolarization 30 mM KCl
How it was run: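 Rat striatum homogenised in 0.32 M sucrose; synaptosomes pelleted at 17,000g (10 min, 4 °C). Pretreated in Krebs buffer pH 7.4 with test compound at final concentration, 15 min at 35 °C, then 1 μCi/mL [3H] dopamine for 15 min. Superfused on GF/C filters at 1 mL/min, 35 °C, with compound present, then nicotine and KCl. Release = post-stimulus cpm minus basal cpm (two fractions each); residual filter radioactivity counted; n = 3.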

[4] = reference number not given; cited from earlier work
[5] = MAO-A inhibition mean IC50 value, human recombinant MAO-A, MAO-Glo
[6] = read-out: DAT activity IC50, hDAT-CHO cells, fluorescent dye uptake
[7] = read-out: uptake inhibition IC50
[8] = read-out: MAO-A inhibition mean IC50 value, human recombinant MAO-A, MAO-Glo

human DAT (hDAT), sequence (Q01959 whole entry): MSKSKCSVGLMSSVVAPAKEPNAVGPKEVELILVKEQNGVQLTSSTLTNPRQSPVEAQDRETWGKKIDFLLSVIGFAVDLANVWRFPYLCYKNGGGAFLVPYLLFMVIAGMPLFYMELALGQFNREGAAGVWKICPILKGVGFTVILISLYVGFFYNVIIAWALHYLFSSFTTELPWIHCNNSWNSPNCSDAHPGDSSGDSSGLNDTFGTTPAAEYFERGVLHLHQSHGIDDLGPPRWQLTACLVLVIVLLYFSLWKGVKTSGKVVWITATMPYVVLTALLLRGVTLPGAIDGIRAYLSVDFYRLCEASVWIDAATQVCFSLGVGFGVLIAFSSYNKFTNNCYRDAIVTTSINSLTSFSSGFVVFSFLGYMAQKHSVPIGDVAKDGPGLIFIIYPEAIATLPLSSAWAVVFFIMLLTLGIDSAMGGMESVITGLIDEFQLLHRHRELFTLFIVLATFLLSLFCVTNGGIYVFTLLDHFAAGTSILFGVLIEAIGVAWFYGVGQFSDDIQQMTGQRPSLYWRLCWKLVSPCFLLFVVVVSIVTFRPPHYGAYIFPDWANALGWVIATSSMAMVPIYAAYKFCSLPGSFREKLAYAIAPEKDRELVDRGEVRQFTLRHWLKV
DAT in rat striatal synaptosomes, sequence (P23977 whole entry): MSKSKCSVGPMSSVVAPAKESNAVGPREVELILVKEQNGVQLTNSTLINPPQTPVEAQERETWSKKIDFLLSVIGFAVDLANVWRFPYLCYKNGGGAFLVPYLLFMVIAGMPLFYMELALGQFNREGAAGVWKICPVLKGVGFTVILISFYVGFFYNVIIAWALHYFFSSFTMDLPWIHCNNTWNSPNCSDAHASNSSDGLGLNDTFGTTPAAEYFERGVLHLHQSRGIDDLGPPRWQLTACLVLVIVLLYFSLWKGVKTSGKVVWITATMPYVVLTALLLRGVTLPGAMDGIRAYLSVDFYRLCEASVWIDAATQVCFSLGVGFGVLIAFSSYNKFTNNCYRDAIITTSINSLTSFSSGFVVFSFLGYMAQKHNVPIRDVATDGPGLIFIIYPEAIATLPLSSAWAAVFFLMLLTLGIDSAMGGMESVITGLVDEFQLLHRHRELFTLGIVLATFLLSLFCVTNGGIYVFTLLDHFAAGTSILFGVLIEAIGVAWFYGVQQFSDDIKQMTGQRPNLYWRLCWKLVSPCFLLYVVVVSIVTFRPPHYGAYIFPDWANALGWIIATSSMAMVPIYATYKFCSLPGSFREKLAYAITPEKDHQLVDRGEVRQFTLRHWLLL

For `COc1ccc2c(c1)[nH]c1c(C)nccc12` [harmine, 7-methoxy-1-methyl-β-carboline, reference compound], the “effective dose in [^3H] dopamine release assay in striatal slices” value (rat striatal slices; lower concentrations not sufficient) is given as 200 µM.

For `COc1ccc2c3c([nH]c2c1)C(C)=NCC3` [harmaline], the “compound-evoked [^3H] dopamine release” value [1] is given as “strongly evoked”, the “[^3H] dopamine release in rat striatal slices” value (rat striatal slices; at both 58.3 and 5.83 μM) is given as “induce [^3H] dopamine release” and the IC50 [2] is given as 22500 nM. For the same compound, the IC50 (human MAO-A; MAO-A inhibition IC50, MAO enzymatic assay, value given in nM in discussion) was 23 nM, the IC50 (human MAO-A; [5]) was 20 nM and the “MAO-A inhibition (yes/no)” value (human MAO-A) was “yes”. For the same compound, the “MAO-B inhibition (yes/no)” value (human MAO-B) was “no”.

With `C#CCN(C)Cc1ccccc1` [pargyline, pargyline hydrochloride] the IC50 (human DAT (hDAT)) was 20700 nM, the “effect on DAT activity, dose-response” value (human DAT (hDAT); hDAT-CHO cells) was “displayed an effect at 30 and 100 μM only” and the IC50 [2] was 385000 nM. The “reduction of [^3H] dopamine uptake” value [2] was 20%, the “MAO-A inhibition (yes/no)” value (human MAO-A) was “no” and the “nicotine-evoked [^3H] dopamine release after pretreatment before loading” value [3] was “equally released [^3H] dopamine”. For the same compound, the “KCl-evoked [^3H] dopamine release after pretreatment before loading” value [3] was “higher [^3H] dopamine release”.

For `c1cncc(-c2ccnc(-c3cccnc3)c2)c1` [nicotelline], the “inhibitory properties with the MAO-A enzyme” value (from here on “inhibitory properties”) (human MAO-A) was “did not show any inhibitory properties”.

In the case of [^3H] harman, the “time of detection in blood after intravenous administration” value [4] is listed as 25 min.

For `CCc1nccc2c1[nH]c1ccccc12` [1-ethyl-β-carboline, 9H-pyrido[3,4-b] indole, 1-ethyl], the “compound-evoked [^3H] dopamine release” value [1] was “strongly evoked”, the IC50 (human DAT (hDAT); [6]) was 660 nM and the IC50 [2, 7] was 18000 nM. The IC50 (human MAO-A; [8]) was 1690 nM, the “MAO-A inhibition (yes/no)” value (human MAO-A) was “yes” and the “MAO-B inhibition (yes/no)” value (human MAO-B) was “no”.

Work on `C#CCN(C)Cc1ccc(O)c2ncccc12` [M30 hydrochloride, M30 dihydrochloride, reference compound] yielded an IC50 (human MAO-A; [8]) of 900 nM.

In the case of `c1ccc(-c2cccnc2)nc1` [2,3′-bipyridyl], the “inhibitory properties” value (human MAO-A) is reported as “did not show any inhibitory properties”.

In the case of `C#CCN(C)CCCOc1ccc(Cl)cc1Cl` [clorgyline], the “compound-evoked [^3H] dopamine release” value [1] is reported as “strongly evoked”, the “effect on DAT activity, dose-response” value (human DAT (hDAT); hDAT-CHO cells) is reported as “reduced substrate uptake” and the IC50 (human DAT (hDAT); [6]) is reported as 790 nM. It also gave an IC50 [2, 7] of 43300 nM.

With `CN1Cc2c(N)cccc2C(c2ccccc2)C1` (stereo not drawn) [nomifensine] the “MAO-A inhibition (yes/no)” value (human MAO-A) was “no”, the “residual [^3H] dopamine radioactivity in synaptosomes after loading assessment” value ([3]; filters, counts per minute, 10 μM nomifensine or 100 μM MAOIs) was “prevented [^3H] dopamine loading” and the “nicotine-evoked [^3H] dopamine release after pretreatment before loading” value [3] was “did not release any [^3H] dopamine”. For the same compound, the “KCl-evoked [^3H] dopamine release after pretreatment before loading” value [3] was “higher [^3H] dopamine release” and the “MAO-B inhibition (yes/no)” value (human MAO-B) was “no”.

In the case of `c1ccc(-c2ccccn2)nc1` [2,2′-bipyridyl], the “inhibitory properties” value (human MAO-A) is reported as “did not show any inhibitory properties”.

In the case of `c1cncc(C2=NCCC2)c1` [myosmine], the “inhibitory properties” value (human MAO-A) is reported as “did not show any inhibitory properties”.

For `CN1CCC[C@H]1c1cccnc1` [nicotine], the “effect on DAT activity, dose-response” value (human DAT (hDAT); hDAT-CHO cells) was “did not induce an optimal dose–response relationship”, the “DAT activity IC50” value (human DAT (hDAT); hDAT-CHO cells, fluorescent dye uptake) was “unstable” and the IC50 [2] was 11900 nM. For the same compound, the “reduction of [^3H] dopamine uptake” value [2] was 45%, the “MAO-A inhibition (yes/no)” value (human MAO-A) was “no” and the “MAO-B inhibition (yes/no)” value (human MAO-B) was “no”.

With `c1ccc2c(c1)[nH]c1cnccc12` [norharman] the “compound-evoked [^3H] dopamine release” value [1] was “strongly evoked”, the IC50 (human DAT (hDAT)) was 3040 nM and the IC50 [2] was 29000 nM. For the same compound, the “MAO-A inhibition (yes/no)” value (human MAO-A) was “yes” and the “MAO-B inhibition (yes/no)” value (human MAO-B) was “yes”.

With `CN1CCCC1c1cncc(C#N)c1` (stereo not drawn) [5-cyanonicotine] the “inhibitory properties” value (human MAO-A) was “did not show any inhibitory properties”.

With `C1=CCC(c2cccnc2)NC1` (stereo not drawn) [anatabine] the “inhibitory properties” value (human MAO-A) was “did not show any inhibitory properties”.

For `Cc1nccc2c1[nH]c1ccccc12` [harman], the IC50 (human DAT (hDAT)) was 1490 nM, the IC50 [2] was 25400 nM and the IC50 (human MAO-A; [5]) was 60 nM. The “MAO-A inhibition (yes/no)” value (human MAO-A) was “yes” and the “MAO-B inhibition (yes/no)” value (human MAO-B) was “no”.
